Results from different studies.
Protocols differ between the studies behind these lines.
Cell line: MDA-MB-231
Observed: cell growth or viability

| Compound | technique | time | endpoint | result |
| --- | --- | --- | --- | --- |
| CC[C@H](C)[C@@H]([C@@H](CC(=O)N1CCC[C@H]1[C@H](OC)[C@@H](C)C(=O)N[C@H](C)[C@@H](O)c1ccccc1)OC)N(C)C(=O)[C@@H](NC(=O)[C@H](C(C)C)N(C)C(=O)OCc1ccc(NC(=O)[C@H](CCCNC(N)=O)NC(=O)[C@@H](NC(=O)CCOCCOCCOCCOCCC(=O)N[C@@H]2CSSC[C@H](C(=O)O)NC(=O)CNC(=O)[C@@H](CCCNC(=N)N)NC(=O)CNC(=O)[C@@H](C(C)C)NC(=O)CNC(=O)[C@@H](C)NC(=O)[C@@H](CCCNC(=N)N)NC2=O)C(C)C)cc1)C(C)C | resazurin | 24 h | IC50 | 120 nM |
| N.N.[Cl][Pt][Cl] | MTT | 48 h | IC50 | 40000 nM |
| O=C1c2ccccc2-c2c3c(cc4ccnc1c24)OCO3 | MTT | 75 h | IC50 | 49000 nM |
| COc1c(C)c2c(c(O)c1C/C=C(\C)CCC(=O)O)C(=O)OC2 | – | – | IC50 | 1200 nM |
| COc1ccc(NC(=O)Nc2ccc3c(c2)C=CCP(=O)(O)O3)cc1 | MTT | 72 h | Emax | 50% |
| [C-]#[O+].[C-]#[O+].[C-]#[O+].[C-]#[O+].[C-]#[O+].[C-]#[O+].[C-]#[O+].[C-]#[O+].[C-]#[O+].[C-]#[O+].[Mn].[Mn] | MTT | 48 h | IC50 | 25400 nM |
| CC(=O)N[C@H]1[C@@H](O[C@@H]2O[C@H](C[C@@H](O)[C@H]3O[C@@H](n4ccc(=O)[nH]c4=O)[C@H](O)[C@@H]3O)[C@H](O)[C@H](O)[C@H]2NC(=O)/C=C/CCCCCCCCCC(C)C)O[C@H](CO)[C@@H](O)[C@@H]1O | WST-1 | – | IC50 | 170 nM |
| N.N.[Cl][Pt][Cl] | MTT | – | IC50 | > 100000 nM |
| CC(C)=C[C@H]1C[C@H](C)[C@]2(CC[C@]3(C)C[C@H]4[C@H](C(=O)C[C@@]4(C)O)/C(C=O)=C\C[C@H]32)O1 | – | – | IC50 | 58.2 nM |
| CCOP1(=O)CC=Cc2cc(N)ccc2O1 (stereo not drawn) | MTT | 72 h | Emax | 10 to 15% |
| C=CCNC1=C2C[C@@H](C)C[C@H](OC)[C@H](O)[C@@H](C)/C=C(\C)[C@H](OC(N)=O)[C@@H](OC)/C=C\C=C(/C)C(=O)NC(=CC1=O)C2=O | – | 72 h | IC50 | 19500 nM |
| CC[C@H](C)[C@@H]([C@@H](CC(=O)N1CCC[C@H]1[C@H](OC)[C@@H](C)C(=O)N[C@H](C)[C@@H](O)c1ccccc1)OC)N(C)C(=O)[C@@H](NC(=O)[C@@H](NC)C(C)C)C(C)C | CCK-8 | – | IC50 | 8.28 nM |
